# Calls of active or inactive are those of the source. The calls are words filed in the database; no cut-off is given here.
# How the values were obtained:
# Adenosine receptor A2b = molecular target: T1, Adenosine receptor A2b (Homo sapiens, UniProt P29275); experiment: Displacement of radioligand from human recombinant adenosine A2B receptor at 21 degC after 60 mins by cell-based microplate scintillation counting
# T1 sequence (P29275 whole entry): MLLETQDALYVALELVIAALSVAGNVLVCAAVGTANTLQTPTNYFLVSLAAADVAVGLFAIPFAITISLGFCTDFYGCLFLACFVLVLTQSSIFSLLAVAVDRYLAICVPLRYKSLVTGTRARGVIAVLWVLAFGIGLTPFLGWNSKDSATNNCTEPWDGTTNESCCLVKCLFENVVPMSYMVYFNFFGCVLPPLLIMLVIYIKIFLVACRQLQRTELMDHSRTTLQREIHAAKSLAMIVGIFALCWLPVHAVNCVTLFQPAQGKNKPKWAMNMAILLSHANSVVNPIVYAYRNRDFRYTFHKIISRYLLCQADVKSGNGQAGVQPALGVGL
# Adenosine receptor A2a = Adenosine receptor A2a (Homo sapiens, UniProt P29274); experiment: Displacement of radioligand from human recombinant adenosine A2A receptor at 21 degC after 90 mins by cell-based microplate scintillation counting
# Adenosine receptor A1 = molecular target: T2, Adenosine receptor A1 (Homo sapiens, UniProt P30542); experiment: Displacement of radioligand from human recombinant adenosine A1 receptor at 21 degC after 90 mins by cell-based microplate scintillation counting
# T2 sequence (P30542 whole entry): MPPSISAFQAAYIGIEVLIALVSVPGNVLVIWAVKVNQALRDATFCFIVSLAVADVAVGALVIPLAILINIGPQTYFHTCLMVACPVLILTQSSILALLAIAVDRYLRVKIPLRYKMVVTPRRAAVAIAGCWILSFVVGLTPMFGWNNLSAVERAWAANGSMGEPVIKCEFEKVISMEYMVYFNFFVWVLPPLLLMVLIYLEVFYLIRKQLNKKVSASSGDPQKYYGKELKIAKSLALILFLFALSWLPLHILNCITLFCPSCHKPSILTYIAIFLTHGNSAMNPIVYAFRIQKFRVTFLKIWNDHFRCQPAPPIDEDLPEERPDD
# Adenosine receptor A3 = molecular target: T3, Adenosine receptor A3 (Homo sapiens, UniProt P0DMS8); experiment: Displacement of radioligand from human recombinant adenosine A3 receptor at 21 degC after 60 mins by cell-based microplate scintillation counting
# T3 sequence (P0DMS8 whole entry): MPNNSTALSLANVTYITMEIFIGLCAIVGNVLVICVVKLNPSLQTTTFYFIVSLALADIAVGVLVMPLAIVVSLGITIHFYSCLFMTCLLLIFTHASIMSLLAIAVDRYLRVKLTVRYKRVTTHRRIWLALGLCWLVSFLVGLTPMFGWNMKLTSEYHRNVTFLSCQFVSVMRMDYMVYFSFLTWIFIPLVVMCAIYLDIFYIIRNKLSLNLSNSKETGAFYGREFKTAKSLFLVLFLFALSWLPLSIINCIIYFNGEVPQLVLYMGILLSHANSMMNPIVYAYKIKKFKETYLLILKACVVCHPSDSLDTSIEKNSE
# Rattus norvegicus = experiment: Reversal of haloperidol-induced hypolocomotion in Sprague-Dawley rat assessed as time spent for locomotor activity at 30 mg/kg, po administered 120 mins prior and measured for 60 mins; format: functional, organism-based; parameters: dose 30 mg/kg
# Liver microsomes = experiment: Metabolic stability in rat liver microsomes after 30 mins; format: ADME, Microsome; details: 0.5 h
# Outline: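 Turnover by rodent liver microsomes measured as percent turnover after 30 min.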
# [1] = Aqueous solubility in phosphate buffered saline; format: physicochemical
# Mus musculus = experiment: Reversal of haloperidol-induced hypolocomotion in TO mouse assessed as time spent for locomotor activity at 30 mg/kg, po administered 15 mins prior and measured for 60 mins; format: functional, organism-based; parameters: dose 30 mg/kg
# Sequence of Adenosine receptor A2a (P29274 whole entry): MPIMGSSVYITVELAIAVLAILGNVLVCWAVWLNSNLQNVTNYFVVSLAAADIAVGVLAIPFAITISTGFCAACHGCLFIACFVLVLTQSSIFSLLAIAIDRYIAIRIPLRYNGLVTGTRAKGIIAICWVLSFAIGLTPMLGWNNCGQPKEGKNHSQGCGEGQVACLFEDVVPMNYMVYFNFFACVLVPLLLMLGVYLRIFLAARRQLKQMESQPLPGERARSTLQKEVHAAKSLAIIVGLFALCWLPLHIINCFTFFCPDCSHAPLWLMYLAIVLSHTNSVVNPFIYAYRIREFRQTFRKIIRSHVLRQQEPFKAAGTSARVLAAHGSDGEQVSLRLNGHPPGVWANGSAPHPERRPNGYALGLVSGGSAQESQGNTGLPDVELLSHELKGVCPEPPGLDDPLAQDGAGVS
SMILES,Ki (Adenosine receptor A2b) [nM],Ki (Adenosine receptor A2a) [nM],Ki (Adenosine receptor A1) [nM],Ki (Adenosine receptor A3) [nM],Stability (Liver microsomes),solubility [1] [µM],Activity (Rattus norvegicus),Activity (Mus musculus)
Nc1nc(-c2cncs2)c2nnn(Cc3ccccc3F)c2n1,423,31,894,1780,,,,
Nc1nc(-c2ccco2)c2nnn(Cc3ccc(N)c(F)c3)c2n1,43,0.7,120,1070,,,,
Cc1cnc(-c2nc(N)nc3c2nnn3Cc2ccccc2F)s1,199,8.5,86,338,,,,
Nc1nc(-c2ccco2)c2nnn(Cc3ccc([N+](=O)[O-])cc3)c2n1,440,28,769,1230,Stable,30,inactive,inactive
Nc1nc(-c2nccs2)c2nnn(Cc3ccccc3F)c2n1,271,8.5,553,2200,,30,inactive,inactive
CC(C)NC(=O)c1cccc(Cn2nnc3c(-c4ccco4)nc(N)nc32)c1,593,10.8,733,530,Stable,30,inactive,inactive
Nc1nc(-c2ccco2)c2nn[nH]c2n1,,194,3620,,Stable,30,inactive,inactive
Nc1nc(-c2ccco2)c2nnn(Cc3cc(F)ccc3F)c2n1,128,2.2,98,450,,,,
Nc1nc(-c2ccco2)c2nnn(Cc3cnccn3)c2n1,1140,122,1170,2220,,,,
Nc1nc(-c2cc[nH]n2)c2nnn(Cc3ccccc3F)c2n1,1780,239,1660,1290,Stable,30,inactive,inactive
Nc1ccc(Cn2nnc3c(-c4ccco4)nc(N)nc32)c(F)c1,23,3.5,190,685,,,,
Nc1nc(-c2ccco2)c2nnn(Cc3cccc(F)c3F)c2n1,79,2.3,110,619,,,,
COC(=O)c1cccc(Cn2nnc3c(-c4ccco4)nc(N)nc32)c1,907,4.1,105,1170,Stable,30,,
Nc1nc(-c2cnn[nH]2)c2nnn(Cc3ccccc3F)c2n1,1290,400,2960,2810,Stable,30,inactive,inactive
CC(=O)Nc1ccc(Cn2nnc3c(-c4ccco4)nc(N)nc32)cc1,443,116,2530,2380,,,,
Nc1nc(-c2ccco2)c2nnn(Cc3c(F)cccc3F)c2n1,24,1.9,42,203,,,,
Nc1nc(-c2ccco2)c2nnn(CC3CCCCC3)c2n1,634,8.5,230,1140,,,,
CC(C)N(C)C(=O)c1cccc(Cn2nnc3c(-c4ccco4)nc(N)nc32)c1,937,22,1130,2470,Stable,30,inactive,inactive
Nc1nc(-c2ncco2)c2nnn(Cc3ccccc3F)c2n1,836,41,599,2110,,,,
Nc1nc(-c2ccco2)c2nnn(Cc3ccc4[nH]ncc4c3)c2n1,206,8.6,190,2430,,,,
Cc1csc(-c2nc(N)nc3c2nnn3Cc2ccccc2F)n1,53,2.2,203,1260,,,,
Nc1nc(-c2ccco2)c2nnn(Cc3ccc4[nH]ccc4c3)c2n1,59,1.1,27,606,,,,
Nc1nc(-c2ccco2)c2nnn(Cc3ccc4[nH]nnc4c3)c2n1,134,11.9,291,3010,,,,
Nc1nc(-c2cccs2)c2nnn(Cc3ccccc3F)c2n1,248,8.2,154,871,,,,
Nc1nc(-c2ccco2)c2nnn(Cc3ccc(N)c(O)c3)c2n1,84,1.6,249,1360,,,,

# Second part, led by results:
Ki (Adenosine receptor A2b) [nM],Ki (Adenosine receptor A2a) [nM],Ki (Adenosine receptor A1) [nM],Ki (Adenosine receptor A3) [nM],Stability (Liver microsomes),solubility [1] [µM],SMILES,Activity (Rattus norvegicus),Activity (Mus musculus)
643,1.8,77,563,,,COc1cccc(Cn2nnc3c(-c4ccco4)nc(N)nc32)c1,,
132,11.1,700,2580,Stable,30,NC(=O)c1cccc(Cn2nnc3c(-c4ccco4)nc(N)nc32)c1,inactive,inactive
109,2.7,105,440,Stable,30,Nc1nc(-c2ccco2)c2nnn(Cc3ccccc3F)c2n1,inactive,inactive
916,241,4910,> 10000,,,NCc1ccc(Cn2nnc3c(-c4ccco4)nc(N)nc32)cc1,,
630,3.9,132,693,,,N#Cc1cccc(Cn2nnc3c(-c4ccco4)nc(N)nc32)c1,,
2110,832,4140,3810,,,Nc1nc(-c2ccco2)c2nnn(Cc3cccc(C(=O)O)c3)c2n1,,
192,8.8,77,240,,,Nc1nc(-c2ccco2)c2nnn(Cc3ccco3)c2n1,,
741,5.4,319,340,,,COc1ccccc1Cn1nnc2c(-c3ccco3)nc(N)nc21,,
282,3,183,341,Stable,30,Cc1ccccc1Cn1nnc2c(-c3ccco3)nc(N)nc21,inactive,inactive
259,2.2,100,736,,,Nc1nc(-c2ccco2)c2nnn(Cc3cccc(C(F)(F)F)c3)c2n1,,
254,3,45,360,,,Cc1cccc(Cn2nnc3c(-c4ccco4)nc(N)nc32)c1,,
160,2.3,76,269,,,Nc1nc(-c2ccco2)c2nnn(Cc3cccc(Cl)c3)c2n1,,
10,4,314,491,,,Nc1nc(-c2ccco2)c2nnn(Cc3cccc(O)c3)c2n1,,
122,1.9,83,285,Stable,30,Nc1nc(-c2ccco2)c2nnn(Cc3ccccc3)c2n1,inactive,inactive
383,6.6,400,168,,,Nc1nc(-c2ccco2)c2nnn(Cc3ccccc3[N+](=O)[O-])c2n1,,
646,3.7,231,844,Stable,30,Nc1nc(-c2ccco2)c2nnn(Cc3cccc([N+](=O)[O-])c3)c2n1,inactive,inactive
